According to ChEMBL document CHEMBL1128722, “Mechanism-based isocoumarin inhibitors for human leukocyte elastase. Effect of the 7-amino substituent and 3-alkoxy group in 3-alkoxy-7-amino-4-chloroisocoumarins on inhibitory potency” (J Med Chem, 1995):
Values belong to the molecule of their own block, whether it stands above or below them.

What was measured:
[1] = molecular target: T1, Chymotrypsin-like elastase family member 2A (Sus scrofa) (UniProt P08419); assay: The second order inactivation rate constant expressed as inhibition of porcine pancreatic elastase (PPE).Inhibitor concentrations were 0.04-2.0 mM
T1 sequence (whole entry): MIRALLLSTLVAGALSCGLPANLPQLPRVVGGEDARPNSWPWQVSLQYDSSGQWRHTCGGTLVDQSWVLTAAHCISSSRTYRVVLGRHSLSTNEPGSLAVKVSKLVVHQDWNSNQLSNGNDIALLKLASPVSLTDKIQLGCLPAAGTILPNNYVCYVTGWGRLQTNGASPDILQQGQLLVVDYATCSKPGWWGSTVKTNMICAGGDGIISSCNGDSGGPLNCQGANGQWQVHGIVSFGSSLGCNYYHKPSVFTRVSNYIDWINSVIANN

[2] = molecular target: T2, Neutrophil elastase (Homo sapiens) (UniProt P08246); assay: The second order inactivation rate constant expressed as inhibition of human leukocyte elastase (HLE). Inhibitor concentrations were 0.07-710 uM
T2 sequence (whole entry): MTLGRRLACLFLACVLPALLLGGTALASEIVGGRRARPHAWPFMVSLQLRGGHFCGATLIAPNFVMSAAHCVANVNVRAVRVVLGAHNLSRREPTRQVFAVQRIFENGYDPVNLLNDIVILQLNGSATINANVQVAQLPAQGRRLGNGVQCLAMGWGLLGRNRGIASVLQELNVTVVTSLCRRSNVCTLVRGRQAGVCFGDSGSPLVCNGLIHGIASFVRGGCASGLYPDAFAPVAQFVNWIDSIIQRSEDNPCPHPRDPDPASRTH
Method in brief: (§1)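 Kitz–Wilson incubation method. Enzyme was preincubated with inhibitor (added in DMSO) in 0.1 M HEPES, 0.5 M NaCl, pH 7.5, at 25 °C. Aliquots were taken over time and diluted into pNA substrate: HLE MeO-Suc-Ala-Ala-Pro-Val-pNA (0.2–0.5 mM), PPE Suc-Ala-Ala-Ala-pNA, ChT and Cat G Suc-Val-Pro-Phe-pNA (0.4–0.5 mM). Release was read at 410 nm. kobs/[I] from ln(v0/vt) vs time. Mean of two determinations. Fast rates measured with equimolar inhibitor and enzyme.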

[3] = molecular target: T3, Cathepsin G (Homo sapiens) (UniProt P08311); assay: Inhibition of cathepsin G at 35-710 uM
T3 sequence (whole entry): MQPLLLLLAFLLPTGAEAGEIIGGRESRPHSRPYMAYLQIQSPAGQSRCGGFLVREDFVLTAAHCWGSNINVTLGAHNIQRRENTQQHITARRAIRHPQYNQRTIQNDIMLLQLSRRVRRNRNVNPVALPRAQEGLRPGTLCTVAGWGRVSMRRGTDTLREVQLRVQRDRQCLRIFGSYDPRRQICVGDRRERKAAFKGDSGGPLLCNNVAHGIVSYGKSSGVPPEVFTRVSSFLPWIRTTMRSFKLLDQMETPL
Method in brief: as §1

[4] = molecular target: T2, Neutrophil elastase (Homo sapiens); assay: Inhibition of human leukocyte elastase(HLE) at 0.7-1.7 uM
Method in brief: as §1

[5] = molecular target: T1, Chymotrypsin-like elastase family member 2A (Sus scrofa); assay: The second order inactivation rate constant was expressed as inhibition of porcine pancreatic elastase (PPE).Inhibitor concentrations were 2-600 uM
Method in brief: as §1

[6] = molecular target: Chymotrypsinogen A (Bos taurus) (UniProt P00766); assay: The second order inactivation rate constant was expressed as inhibition of chymotrypsin (ChT).Inhibitor concentrations were 360-570 uM
Method in brief: as §1

[7] = molecular target: T2, Neutrophil elastase (Homo sapiens); assay: The second order inactivation rate constant was expressed as inhibition of human leukocyte elastase (HLE). Inhibitor concentrations were 0.4-4 uM
Method in brief: as §1

[8] = molecular target: T3, Cathepsin G (Homo sapiens); assay: Inhibition of cathepsin G(Cat G) at 35-710 uM
Method in brief: as §1

[9] = molecular target: T2, Neutrophil elastase (Homo sapiens); assay: Second order inactivation rate constant for inhibition of human leukocyte elastase.
Method in brief: as §1

[10] = molecular target: T2, Neutrophil elastase (Homo sapiens); assay: Inhibition of human leukocyte elastase.
Method in brief: as §1

[11] = Half-life for hydrolysis was determined from kinetic constant.; assay type: ADME
Method in brief: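 Spontaneous hydrolysis in 0.1 M HEPES, 0.5 M NaCl, pH 7.5, 10% v/v DMSO final, 25 °C. Inhibitor added from 2.9–5.0 mM DMSO stock. Ring opening followed as absorbance decrease at 385 nm (ε385 = 3300 M⁻¹ cm⁻¹). Half-life from the first-order rate. Two determinations, standard errors ±15% or less.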

SMILES: O=C(Nc1ccccc1)Nc1ccc(C(=O)NC(Cc2ccccc2)C(=O)Nc2ccc3c(Cl)c(OCCBr)oc(=O)c3c2)cc1 (centres undefined)
K obs / 1 [1]: 130 M⁻¹ s⁻¹
K obs / 1 [2]: 6100 M⁻¹ s⁻¹

SMILES: O=C(CCc1ccccc1)Nc1ccc2c(Cl)c(OCCBr)oc(=O)c2c1
K obs / 1 [1]: 11 M⁻¹ s⁻¹

SMILES: CCCOc1oc(=O)c2cc(NC(=O)c3cccc([N+](=O)[O-])c3)ccc2c1Cl
k obs / 1 [4]: > 210000 M⁻¹ s⁻¹

SMILES: COc1oc(=O)c2cc(NC(=O)C(Cc3ccccc3)NC(=O)c3ccc(NC(=O)Nc4ccccc4)cc3)ccc2c1Cl (centres undefined)
k obs / 1 [5]: 68 M⁻¹ s⁻¹
k obs / 1 [6]: 10 M⁻¹ s⁻¹
k obs / 1 [7]: 15000 M⁻¹ s⁻¹

SMILES: O=C(O)c1ccc(N/C(S)=N/c2ccc3c(Cl)c(OCCBr)oc(=O)c3c2)cc1
K obs / 1 [2]: > 390000 M⁻¹ s⁻¹
K obs / 1 [3]: 450 M⁻¹ s⁻¹

SMILES: Cc1cccc(C(=O)N[C@@H](Cc2ccccc2)C(=O)Nc2ccc3c(Cl)c(OCCBr)oc(=O)c3c2)c1
K obs / 1 [1]: 3500 M⁻¹ s⁻¹
K obs / 1 [2]: 31000 M⁻¹ s⁻¹

SMILES: O=C(Nc1ccccc1)Nc1ccc2c(Cl)c(OCCCBr)oc(=O)c2c1
K obs / 1 [1]: 4 M⁻¹ s⁻¹
inhibition [8]: 17%

SMILES: O=C(Nc1ccc2c(Cl)c(OCCBr)oc(=O)c2c1)NC(c1ccccc1)c1ccccc1
K obs / 1 [1]: 6 M⁻¹ s⁻¹
K obs / 1 [2]: 4410 M⁻¹ s⁻¹

SMILES: CCCOc1oc(=O)c2cc(NC(=O)[C@@H](NC(=O)OC(C)(C)C)C(C)C)ccc2c1Cl
k obs / 1 [4]: 64000 M⁻¹ s⁻¹

SMILES: C[C@H](NC(=O)OC(C)(C)C)C(=O)N[C@@H](C)C(=O)Nc1ccc2c(Cl)c(OCCBr)oc(=O)c2c1
K obs / 1 [1]: 1670 M⁻¹ s⁻¹
K obs / 1 [2]: 230000 M⁻¹ s⁻¹
K obs / 1 [3]: 46 M⁻¹ s⁻¹

SMILES: Cc1ccc(C(=O)N[C@@H](Cc2ccccc2)C(=O)Nc2ccc3c(Cl)c(OCCBr)oc(=O)c3c2)cc1
K obs / 1 [1]: 32 M⁻¹ s⁻¹
K obs / 1 [2]: 49000 M⁻¹ s⁻¹

SMILES: O=C(Cc1ccccc1)Nc1ccc2c(Cl)c(OCCCBr)oc(=O)c2c1
K obs / 1 [1]: 28 M⁻¹ s⁻¹
K obs / 1 [2]: 32400 M⁻¹ s⁻¹
inhibition [8]: 28%

SMILES: COc1oc(=O)c2cc(NC(=O)C(Cc3ccccc3)NC(=O)c3cccc(NC(=O)Nc4ccccc4)c3)ccc2c1Cl (centres undefined)
k obs / 1 [5]: 54 M⁻¹ s⁻¹
k obs / 1 [6]: 110 M⁻¹ s⁻¹
k obs / 1 [7]: 28000 M⁻¹ s⁻¹

SMILES: O=C(NCc1ccccc1)Nc1ccc2c(Cl)c(OCCBr)oc(=O)c2c1
K obs / 1 [1]: 3010 M⁻¹ s⁻¹
K obs / 1 [2]: 480000 M⁻¹ s⁻¹
inhibition [8]: 23%

SMILES: O=c1oc(OCCBr)c(Cl)c2ccc(N[N+](=O)[O-])cc12
K obs / 1 [1]: 6330 M⁻¹ s⁻¹
K obs / 1 [2]: 65600 M⁻¹ s⁻¹
K obs / 1 [3]: 710 M⁻¹ s⁻¹

SMILES: CCCOc1oc(=O)c2cc(NC(=O)CCc3ccccc3)ccc2c1Cl
k obs / 1 [4]: > 250000 M⁻¹ s⁻¹

SMILES: CC(C)(C)OC(=O)N[C@@H](Cc1ccccc1)C(=O)Nc1ccc2c(Cl)c(OCCBr)oc(=O)c2c1
K obs / 1 [1]: 50 M⁻¹ s⁻¹
K obs / 1 [2]: 146000 M⁻¹ s⁻¹
inhibition [8]: 19%

Further lines, results first:

K obs / 1 [1]: 1060 M⁻¹ s⁻¹
K obs / 1 [3]: 1660 M⁻¹ s⁻¹
SMILES: CC(Br)COc1oc(=O)c2cc([N+](=O)[O-])ccc2c1Cl (centres undefined)

K obs / 1 [1]: 9900 M⁻¹ s⁻¹
K obs / 1 [2]: > 440000 M⁻¹ s⁻¹
K obs / 1 [3]: 77 M⁻¹ s⁻¹
SMILES: C[C@H](NC(=O)Nc1ccc2c(Cl)c(OCCBr)oc(=O)c2c1)c1ccccc1

K obs / 1 [1]: 62 M⁻¹ s⁻¹
K obs / 1 [2]: 24000 M⁻¹ s⁻¹
K obs / 1 [3]: 150 M⁻¹ s⁻¹
SMILES: CC(Br)COc1oc(=O)c2cc(N)ccc2c1Cl (centres undefined)

k obs / 1 [9]: 390 M⁻¹ s⁻¹
[I] [10]: 7.8 µM
SMILES: COCCOc1oc(=O)c2cc(N)ccc2c1Cl

K obs / 1 [1]: 2730 M⁻¹ s⁻¹
K obs / 1 [2]: > 170000 M⁻¹ s⁻¹
SMILES: COC(=O)CCCC(=O)Nc1ccc2c(Cl)c(OCCBr)oc(=O)c2c1

k obs / 1 [4]: > 180000 M⁻¹ s⁻¹
SMILES: CCCOc1oc(=O)c2cc(NC(=O)OCC)ccc2c1Cl

k obs / 1 [9]: 54000 M⁻¹ s⁻¹
[I] [10]: 2.6 µM
half-life [11]: 4.6 h
SMILES: CCCOc1oc(=O)c2cc(N)ccc2c1Cl

K obs / 1 [5]: 3500 M⁻¹ s⁻¹
K obs / 1 [6]: 350 M⁻¹ s⁻¹
K obs / 1 [7]: 39000 M⁻¹ s⁻¹
SMILES: COc1oc(=O)c2cc(NC(=O)CBr)ccc2c1Cl

K obs / 1 [1]: 24 M⁻¹ s⁻¹
K obs / 1 [2]: 24400 M⁻¹ s⁻¹
K obs / 1 [3]: 170 M⁻¹ s⁻¹
SMILES: CC(=O)Nc1ccc2c(Cl)c(OCCCBr)oc(=O)c2c1

k obs / 1 [9]: 33 M⁻¹ s⁻¹
[I] [10]: 710 µM
SMILES: COCCOCCOc1oc(=O)c2cc(N)ccc2c1Cl

k obs / 1 [9]: 10000 M⁻¹ s⁻¹
[I] [10]: 6 µM
half-life [11]: 3.3 h
SMILES: COc1oc(=O)c2cc(N)ccc2c1Cl
